Assays:
SN mice [1] = assay type: in vivo, Kunming mouse; conditions: 200 μL of 20 μM intracardiac weekly, versus untreated SN mice
SH-sy5y cells = SH-sy5y cells in iron-rich medium: hydroxyl radical, iron and cell survival; assay type: cell-based, human; conditions: 1.5 μM peptide; SEM and flow cytometry
[2] = Isothermal titration calorimetry of FeCl3 with 5-YHEDA; conditions: ITC, 200 μM 5-YHEDA, 1000 μM FeCl3, one-site binding model
[3] = Solubility of the oligomer; assay type: physicochemical; conditions: dissolved in distilled water at 1 mg/mL
SN mice [4] = test: TUNEL assay of neuronal necrosis in brain; assay type: in vivo, Kunming mouse; conditions: intracardiac weekly, versus untreated SN mice
Summary of the method: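 Senescent 25-month-old Kunming mice were picked by water maze, TUNEL and blood assays and given 200 μL of 20 μM peptide intracardially each time. Frozen brain sections sat 1 h in Na-HEPES, then 10 mM H2O2 and […]. After PBS wash and 0.1% Triton X-100, TUNEL mix ran 1 h at 37°C in the dark; some sections were DAB-stained. Bright/brown spots were scored necrotic.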

[5] = 5-YHEDA immunohistochemical staining of brain slices after cardiac injection; assay type: in vivo, mouse; conditions: mice, intracardiac injection
Summary of the method: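 Fixed brain slices were blocked in 0.1% BSA/PBS (w/v) for 1 h, then given anti-peptide mouse serum at 4°C overnight. The serum was raised in normal mice injected weekly with peptide plus incomplete Freund adjuvant (s.c. or i.p.) for 2 months. After washing, slices took HRP goat anti-mouse IgG for 2 h, then DAB development.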

YHEDAYHEDAYHEDAYHEDAYHEDA [5-YHEDA]
iron and radical levels in the brain (Fig. 5I) (SN mice [1]): nearly the same as those in the untreated SN mice
survival of SH-sy5y cells in iron-rich medium (SH-sy5y cells): many of the SH-sy5y cells cultured in iron-rich medium survived
Gibbs energy lost after FeCl3 titration (ΔG) [2]: 8973 kcal/mol
solubility [3]: soluble
neuronal necrosis in the SN brain (TUNEL) (SN mice [4]): did not prevent neuronal damage
entry into brain (anti-5-YHEDA immunohistochemical staining of brain slices) [5]: no staining was observed

Reference: publication PMC6944740 (Alzheimer's & Dementia : Translational Research & Clinical …, 2019)
